We go through nine molecules from ChEMBL document CHEMBL2176955, “Discovery of the macrocycle 11-(2-pyrrolidin-1-yl-ethoxy)-14,19-dioxa-5,7,26-triaza-tetracyclo[19.3.1.1(2,6).1(8,12)]heptacosa-1(25),2(26),3,5,8,10,12(27),16,21,23-decaene (SB1518), a potent Janus kinase 2/fms-like tyrosine kinase-3 (JAK2/FLT3) inhibitor for the treatment of myelofibrosis and …” (J Med Chem, 2011).

SMILES strings stand for the structures. pIC50: −log10 of the molar value. Converted amounts (≈) assume the structure as drawn. Bounds are passed on as bounds.

The target in data set [1] is Tyrosine-protein kinase JAK2 (Homo sapiens, UniProt O60674). Description: Inhibition of recombinant JAK2 using Poly (Glu,Ala,Tyr) as substrate after 2 hrs by luminescence assay.
Tyrosine-protein kinase JAK2, sequence (O60674 whole entry): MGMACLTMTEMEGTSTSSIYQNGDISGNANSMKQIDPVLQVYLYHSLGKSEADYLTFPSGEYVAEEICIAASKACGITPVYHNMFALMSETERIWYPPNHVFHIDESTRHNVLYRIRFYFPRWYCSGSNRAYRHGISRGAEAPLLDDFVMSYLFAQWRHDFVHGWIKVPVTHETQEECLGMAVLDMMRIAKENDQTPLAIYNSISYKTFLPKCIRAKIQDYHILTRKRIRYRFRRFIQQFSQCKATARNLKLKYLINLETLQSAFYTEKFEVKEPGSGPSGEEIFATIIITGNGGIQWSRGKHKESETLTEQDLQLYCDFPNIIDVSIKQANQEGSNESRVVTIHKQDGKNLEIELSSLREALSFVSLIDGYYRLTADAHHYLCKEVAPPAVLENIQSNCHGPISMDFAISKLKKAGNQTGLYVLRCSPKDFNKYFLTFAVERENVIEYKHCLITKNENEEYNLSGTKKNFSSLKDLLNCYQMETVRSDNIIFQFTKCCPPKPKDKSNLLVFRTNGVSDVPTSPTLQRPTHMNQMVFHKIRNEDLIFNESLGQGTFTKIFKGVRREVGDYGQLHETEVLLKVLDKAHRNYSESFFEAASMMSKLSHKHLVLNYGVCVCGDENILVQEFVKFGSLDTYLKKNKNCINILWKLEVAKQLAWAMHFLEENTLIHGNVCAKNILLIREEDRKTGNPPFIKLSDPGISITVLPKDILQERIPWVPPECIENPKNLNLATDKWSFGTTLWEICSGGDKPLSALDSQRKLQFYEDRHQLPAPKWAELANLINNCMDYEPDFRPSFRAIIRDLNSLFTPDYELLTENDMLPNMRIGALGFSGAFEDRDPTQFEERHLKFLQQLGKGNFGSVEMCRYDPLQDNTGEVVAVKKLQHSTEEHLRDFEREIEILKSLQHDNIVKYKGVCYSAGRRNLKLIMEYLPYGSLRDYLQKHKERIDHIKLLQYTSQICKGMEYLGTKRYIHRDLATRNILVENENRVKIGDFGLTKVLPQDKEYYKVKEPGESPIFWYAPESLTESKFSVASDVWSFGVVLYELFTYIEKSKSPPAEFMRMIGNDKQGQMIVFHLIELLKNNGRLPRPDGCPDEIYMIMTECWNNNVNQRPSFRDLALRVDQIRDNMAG
The target in data set [2] is T1, Tyrosine-protein kinase JAK3 (Homo sapiens, UniProt P52333).
T1 sequence (P52333 whole entry): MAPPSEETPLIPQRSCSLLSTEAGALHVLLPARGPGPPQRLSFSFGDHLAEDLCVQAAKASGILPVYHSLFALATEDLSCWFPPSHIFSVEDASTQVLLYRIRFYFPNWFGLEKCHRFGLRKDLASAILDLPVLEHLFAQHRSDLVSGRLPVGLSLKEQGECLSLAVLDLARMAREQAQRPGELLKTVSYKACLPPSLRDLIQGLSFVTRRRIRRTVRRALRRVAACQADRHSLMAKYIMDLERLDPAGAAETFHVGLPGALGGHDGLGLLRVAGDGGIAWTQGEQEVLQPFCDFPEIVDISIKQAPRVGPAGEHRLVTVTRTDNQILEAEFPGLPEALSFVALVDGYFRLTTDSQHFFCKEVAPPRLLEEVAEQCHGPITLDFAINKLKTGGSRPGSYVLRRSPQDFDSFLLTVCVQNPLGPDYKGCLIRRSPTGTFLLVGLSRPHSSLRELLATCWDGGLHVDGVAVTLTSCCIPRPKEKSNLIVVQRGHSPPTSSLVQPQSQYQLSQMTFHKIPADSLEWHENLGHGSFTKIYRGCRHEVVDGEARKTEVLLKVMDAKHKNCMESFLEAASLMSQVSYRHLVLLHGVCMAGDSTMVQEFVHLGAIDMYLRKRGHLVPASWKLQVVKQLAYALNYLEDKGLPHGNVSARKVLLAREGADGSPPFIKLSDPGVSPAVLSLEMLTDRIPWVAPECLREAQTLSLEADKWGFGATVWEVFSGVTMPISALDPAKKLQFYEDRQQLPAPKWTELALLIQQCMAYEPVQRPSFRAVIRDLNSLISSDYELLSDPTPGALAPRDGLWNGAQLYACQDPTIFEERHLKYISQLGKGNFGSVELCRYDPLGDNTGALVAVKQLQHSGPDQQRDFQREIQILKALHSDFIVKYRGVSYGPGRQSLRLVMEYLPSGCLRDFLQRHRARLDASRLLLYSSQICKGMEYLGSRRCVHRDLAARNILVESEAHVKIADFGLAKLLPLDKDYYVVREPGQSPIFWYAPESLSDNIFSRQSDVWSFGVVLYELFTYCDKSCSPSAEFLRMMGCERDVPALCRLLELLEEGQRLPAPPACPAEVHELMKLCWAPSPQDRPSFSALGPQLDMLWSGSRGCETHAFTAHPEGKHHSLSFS
Nature of the data set: Inhibition of recombinant JAK3 using Poly (Glu,Ala,Tyr) as substrate after 2 hrs by luminescence assay.

Data set [3] in a line: in vitro. The following applies: human, liver microsomes. For orientation: Liver microsomes are a subcellular fraction often used to study metabolism.
In data set [4] the target is Tyrosine-protein kinase JAK1 (Homo sapiens, UniProt P23458). Description: Inhibition of recombinant JAK1 using Poly (Glu,Ala,Tyr) as substrate after 2 hrs by luminescence assay. In outline:
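Luciferase-coupled ATP-depletion luminescence assay in 50 mM Hepes pH 7.5 with MgCl₂, MnCl₂, BGP, DTT and orthovanadate, 2 h at room temperature. Conditions per target: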

The target in data set [5] is Non-receptor tyrosine-protein kinase TYK2 (Homo sapiens, UniProt P29597). Nature of the data set: Inhibition of recombinant TYK2.
Non-receptor tyrosine-protein kinase TYK2, sequence (P29597 whole entry): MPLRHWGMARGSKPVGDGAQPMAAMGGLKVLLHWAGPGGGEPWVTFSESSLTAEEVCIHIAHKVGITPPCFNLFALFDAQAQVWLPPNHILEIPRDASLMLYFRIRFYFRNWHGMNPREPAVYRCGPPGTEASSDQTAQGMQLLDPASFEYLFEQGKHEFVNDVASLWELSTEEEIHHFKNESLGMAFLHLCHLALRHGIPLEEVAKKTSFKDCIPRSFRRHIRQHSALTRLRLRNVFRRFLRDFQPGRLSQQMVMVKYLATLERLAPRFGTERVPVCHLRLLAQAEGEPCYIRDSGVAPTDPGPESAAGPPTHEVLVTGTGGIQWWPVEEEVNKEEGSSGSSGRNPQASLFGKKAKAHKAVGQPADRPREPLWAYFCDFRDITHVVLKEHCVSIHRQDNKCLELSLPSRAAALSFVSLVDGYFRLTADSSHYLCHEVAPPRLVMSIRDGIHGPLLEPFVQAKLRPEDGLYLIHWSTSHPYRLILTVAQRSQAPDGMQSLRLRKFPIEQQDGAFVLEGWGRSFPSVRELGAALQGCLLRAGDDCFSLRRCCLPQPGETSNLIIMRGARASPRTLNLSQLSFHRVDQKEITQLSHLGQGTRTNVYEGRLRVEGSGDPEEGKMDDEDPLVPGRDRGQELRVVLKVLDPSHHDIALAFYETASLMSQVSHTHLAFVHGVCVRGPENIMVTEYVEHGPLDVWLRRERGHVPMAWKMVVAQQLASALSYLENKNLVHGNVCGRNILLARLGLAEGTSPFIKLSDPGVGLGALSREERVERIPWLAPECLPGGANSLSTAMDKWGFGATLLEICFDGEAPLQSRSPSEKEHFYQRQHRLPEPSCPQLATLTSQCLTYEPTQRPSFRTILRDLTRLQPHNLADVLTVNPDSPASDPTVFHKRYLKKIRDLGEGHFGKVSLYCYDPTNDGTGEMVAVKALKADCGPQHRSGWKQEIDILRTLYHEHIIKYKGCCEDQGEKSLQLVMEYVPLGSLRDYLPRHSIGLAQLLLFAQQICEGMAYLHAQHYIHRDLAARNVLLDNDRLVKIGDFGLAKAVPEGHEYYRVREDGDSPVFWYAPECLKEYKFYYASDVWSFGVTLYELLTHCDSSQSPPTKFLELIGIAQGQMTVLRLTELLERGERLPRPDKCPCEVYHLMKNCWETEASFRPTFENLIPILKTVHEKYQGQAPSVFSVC
Data set [6] in a line: Antiproliferative activity against mouse BA/F3 cells harboring JAK2 V617F mutation assessed as cell viability after 48 hrs by Cell titer Glo assay. It is filed as functional. The following applies: BaF3, 48 h. (Cellular ATP, detected with luciferase, serves as a proxy for viable cell number.)
In a further data set the test system is MV4-11. Description: Antiproliferative activity against human MV4-11 cells harboring FLT3 […] mutant assessed as cell viability after 48 hrs by Cell titer Glo assay. Particulars: MV4-11, 48 h. In kind it is functional.
A short description of data set [7]: in vitro. The following applies: mouse, liver microsomes.
For data set [8], the target named is T2, Receptor-type tyrosine-protein kinase FLT3 (Homo sapiens, UniProt P36888).
T2 sequence (P36888 whole entry): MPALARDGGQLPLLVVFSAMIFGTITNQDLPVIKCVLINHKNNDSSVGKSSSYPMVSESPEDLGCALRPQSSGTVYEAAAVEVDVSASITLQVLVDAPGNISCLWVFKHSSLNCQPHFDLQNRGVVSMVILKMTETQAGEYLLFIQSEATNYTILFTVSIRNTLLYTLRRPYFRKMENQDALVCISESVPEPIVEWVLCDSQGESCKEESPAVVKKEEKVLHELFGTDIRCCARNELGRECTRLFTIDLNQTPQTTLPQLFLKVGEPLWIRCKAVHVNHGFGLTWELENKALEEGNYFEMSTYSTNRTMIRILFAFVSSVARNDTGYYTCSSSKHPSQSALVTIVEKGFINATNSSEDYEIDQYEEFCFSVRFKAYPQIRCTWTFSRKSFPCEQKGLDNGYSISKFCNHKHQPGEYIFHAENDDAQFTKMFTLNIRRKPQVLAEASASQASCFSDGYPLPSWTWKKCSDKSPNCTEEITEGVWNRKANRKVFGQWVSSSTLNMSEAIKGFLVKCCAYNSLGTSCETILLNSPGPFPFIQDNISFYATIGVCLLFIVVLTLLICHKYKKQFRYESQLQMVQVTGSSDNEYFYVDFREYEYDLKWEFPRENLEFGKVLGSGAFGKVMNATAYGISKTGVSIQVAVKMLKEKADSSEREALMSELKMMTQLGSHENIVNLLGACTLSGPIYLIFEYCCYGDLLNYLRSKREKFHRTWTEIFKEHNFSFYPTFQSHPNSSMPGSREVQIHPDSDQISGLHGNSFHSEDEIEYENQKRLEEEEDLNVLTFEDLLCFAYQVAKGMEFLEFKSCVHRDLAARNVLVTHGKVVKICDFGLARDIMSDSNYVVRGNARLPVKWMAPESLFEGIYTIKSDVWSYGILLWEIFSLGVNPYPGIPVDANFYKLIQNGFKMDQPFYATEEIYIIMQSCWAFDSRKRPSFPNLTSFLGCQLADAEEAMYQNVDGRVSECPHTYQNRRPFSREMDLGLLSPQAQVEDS
Nature of the data set: Inhibition of recombinant FLT3 using Poly (Glu,Tyr) as substrate after 2 hrs by luminescence assay.

The next data set can be described thus: physchem. Particulars: phosphate buffer saline, pH 7.
Data set [9] has as its target Cyclin-dependent kinase 2/cyclin A (Homo sapiens, UniProt P24941). Nature of the data set: Inhibition of recombinant CDK2/Cyclin A using RbinG as substrate after 2 hrs by luminescence assay. In kind it is protein-complex assay.
A short description of data set [10]: in vitro. Particulars: PAMPA.
The target of another data set is Cytochrome P450 3A4 (Homo sapiens, UniProt P08684).
Cytochrome P450 3A4, sequence (P08684 whole entry): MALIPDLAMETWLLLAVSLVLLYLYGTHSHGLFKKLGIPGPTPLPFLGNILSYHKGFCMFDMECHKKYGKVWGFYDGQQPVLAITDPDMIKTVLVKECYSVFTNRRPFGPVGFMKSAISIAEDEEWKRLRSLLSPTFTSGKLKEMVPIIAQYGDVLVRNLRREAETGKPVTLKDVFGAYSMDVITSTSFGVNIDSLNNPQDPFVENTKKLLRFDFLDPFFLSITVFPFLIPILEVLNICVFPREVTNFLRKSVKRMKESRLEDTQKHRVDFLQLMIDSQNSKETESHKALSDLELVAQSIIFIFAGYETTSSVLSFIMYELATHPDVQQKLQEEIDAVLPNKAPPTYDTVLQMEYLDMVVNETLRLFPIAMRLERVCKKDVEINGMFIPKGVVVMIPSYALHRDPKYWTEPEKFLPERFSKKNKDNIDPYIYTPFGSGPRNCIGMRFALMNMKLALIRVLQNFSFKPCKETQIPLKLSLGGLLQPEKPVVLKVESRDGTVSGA
For the next data set, the target named is Cytochrome P450 2D6 (Homo sapiens, UniProt P10635).
Cytochrome P450 2D6, sequence (P10635 whole entry): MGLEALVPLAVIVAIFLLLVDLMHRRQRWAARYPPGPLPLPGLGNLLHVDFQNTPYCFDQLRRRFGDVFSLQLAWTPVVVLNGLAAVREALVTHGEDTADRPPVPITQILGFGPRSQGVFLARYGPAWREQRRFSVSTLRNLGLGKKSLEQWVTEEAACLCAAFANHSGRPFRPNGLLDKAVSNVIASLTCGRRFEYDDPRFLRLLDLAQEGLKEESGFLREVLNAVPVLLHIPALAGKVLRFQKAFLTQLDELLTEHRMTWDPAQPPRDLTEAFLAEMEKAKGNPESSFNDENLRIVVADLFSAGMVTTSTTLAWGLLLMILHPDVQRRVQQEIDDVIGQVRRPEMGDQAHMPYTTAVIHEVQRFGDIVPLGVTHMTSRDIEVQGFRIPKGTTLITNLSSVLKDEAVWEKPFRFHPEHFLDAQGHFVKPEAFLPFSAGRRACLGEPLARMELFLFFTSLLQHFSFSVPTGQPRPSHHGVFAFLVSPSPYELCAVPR

Tyrosine-protein kinase JAK1, sequence (P23458 whole entry): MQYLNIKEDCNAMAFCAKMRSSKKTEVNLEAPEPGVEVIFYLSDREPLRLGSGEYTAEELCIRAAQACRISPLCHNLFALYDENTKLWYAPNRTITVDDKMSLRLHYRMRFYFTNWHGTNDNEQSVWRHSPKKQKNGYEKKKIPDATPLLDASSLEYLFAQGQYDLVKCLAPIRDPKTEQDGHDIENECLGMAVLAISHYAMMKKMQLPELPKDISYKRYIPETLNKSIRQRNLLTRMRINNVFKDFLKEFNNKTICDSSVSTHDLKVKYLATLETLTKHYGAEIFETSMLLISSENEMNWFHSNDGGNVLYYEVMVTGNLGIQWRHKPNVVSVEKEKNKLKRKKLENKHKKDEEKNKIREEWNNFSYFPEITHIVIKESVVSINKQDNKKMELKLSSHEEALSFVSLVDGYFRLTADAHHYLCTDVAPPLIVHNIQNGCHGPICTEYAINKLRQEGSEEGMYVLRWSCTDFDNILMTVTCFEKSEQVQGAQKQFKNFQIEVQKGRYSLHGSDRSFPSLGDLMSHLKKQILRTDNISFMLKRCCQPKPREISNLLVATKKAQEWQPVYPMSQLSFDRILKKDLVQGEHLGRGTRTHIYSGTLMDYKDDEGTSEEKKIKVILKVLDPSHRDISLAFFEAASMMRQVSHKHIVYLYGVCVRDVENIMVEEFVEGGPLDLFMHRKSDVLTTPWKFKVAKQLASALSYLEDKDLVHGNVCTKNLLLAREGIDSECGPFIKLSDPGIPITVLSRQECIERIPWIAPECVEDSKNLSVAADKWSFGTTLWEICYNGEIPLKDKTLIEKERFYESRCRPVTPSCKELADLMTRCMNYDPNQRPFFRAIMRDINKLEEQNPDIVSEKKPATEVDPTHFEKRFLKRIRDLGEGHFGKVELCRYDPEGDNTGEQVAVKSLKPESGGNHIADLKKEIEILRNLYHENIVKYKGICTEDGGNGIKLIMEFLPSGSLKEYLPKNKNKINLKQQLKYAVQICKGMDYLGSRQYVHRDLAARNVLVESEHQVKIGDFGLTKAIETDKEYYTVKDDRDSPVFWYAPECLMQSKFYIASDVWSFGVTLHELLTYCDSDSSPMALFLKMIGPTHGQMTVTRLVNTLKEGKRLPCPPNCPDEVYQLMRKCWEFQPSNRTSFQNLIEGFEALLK

Regarding `Cc1cnc2nc1-c1cccc(c1)COCC=CCOCc1cc(ccc1OCCN1CCCC1)N2`, the pIC50 – broadly, the negative decadic logarithm of the IC50, by convention in mol/L – was 8.15 in data set [1]; 7.05 in data set [2]; 6.00 in [4]; 7.24 in data set [5]; 7.72 in [8]. Moreover, the half-life (commonly the time in which the quantity being followed falls by half) at 5 µM was more than 60 min in the data set “in vitro [3]” and 40 min in “in vitro [7]”. Besides, the GI50 – broadly, the concentration giving 50% growth inhibition – in data set [6] was found to be 180 nM; with MV4-11 it was 51 nM.

As to `OCCN1CCN(c2ccc3cc2COCC=CCOCc2cccc(c2)-c2ccnc(n2)N3)CC1`, the pIC50 is 7.08 in [1]; 5.60 in data set [2]; 5.51 in data set [4]; 6.80 in data set [5]; 5.43 in data set [9]; 7.15 in [8]. Further, the solubility (commonly the dissolved amount per volume that the medium holds) in the data set “physchem” was found to be 150 µg/mL (≈ 308 µM).

As for `C1=CCOCc2cccc(c2)-c2ccnc(n2)Nc2cc(cc(OCCN3CCCC3)c2)COC1` (mixture of isomers), the pIC50 in [1] is 7.32; in [2], 6.08; in data set [4], 5.68; in data set [5] it was 7.10; in data set [9], 6.24; in data set [8], 7.66. The molecule further had a solubility in “physchem” of 145 µg/mL.

Turning to `C1=CCOCc2cccc(c2)-c2ccnc(n2)Nc2cc(cc(OCCN3CCOCC3)c2)COC1` (mixture of isomers), the pIC50 was 7.02 in data set [1]; 5.48 in data set [2]; 5.62 in [4]; 7.09 in data set [5]; 5.57 in [9]; 7.72 in [8]. Moreover, in the data set “physchem”, the solubility was 40 µg/mL.

On to `COc1ccc2cc1COCC=CCOCc1cc(ccc1OCCN1CCCC1)Nc1nccc-2n1` (mixture of isomers), for which the pIC50 is 7.72 in [1]; 6.05 in [2]; less than 5.00 in data set [4]; less than 5.00 on Cytochrome P450 3A4; 6.74 in data set [5]; less than 5.00 against Cytochrome P450 2D6. Besides, the pIC50 in data set [9] was less than 5.00; in [8], 7.04. This molecule returned a solubility in “physchem” of 60.8 µg/mL. The values for the half-life at 5 µM in “in vitro [3]” and in “in vitro [7]” were more than 60 min and 29 min, respectively. In addition, the Papp (in general, the rate of passage across a membrane or cell layer, normalised by area and donor concentration) at 5 h, 1 µM in “in vitro [10]” stood at 10.1 ×10⁻⁶ cm/s. The values for the GI50 (in [6]; in the data set with MV4-11) were 100 nM and 85 nM, respectively.

Consider `C1=CCOc2cccc(c2)Nc2nccc(n2)-c2cccc(c2)OCC1` (mixture of isomers), for which the pIC50 was 6.64 in data set [1]; less than 5.00 in data set [2]; less than 5.00 in [4]; 7.15 in data set [5]; 6.48 in data set [9]; 6.06 in data set [8]. Moreover, the solubility in the data set “physchem” is less than 10 µg/mL.

Consider `COc1ccc2cc1COCC=CCOc1cccc(c1)-c1ccnc(n1)N2` (mixture of isomers), for which the pIC50 in data set [1] was 6.59; in [4], 5.24; in [5], 6.92; in data set [9] it was 6.44; in data set [8], 7.11. In “physchem”, this molecule registered a solubility of less than 10 µg/mL.

With `C1=CCOCc2cc(ccc2N2CCNCC2)Nc2nccc(n2)-c2cccc(c2)COC1` (mixture of isomers), the pIC50 in [1] is 7.08; in data set [2] it was 5.80; in [4], 5.60; in [5], 6.85; in data set [9] it was 5.47; in [8] it was 7.31. The molecule further gave a solubility in the data set “physchem” of 8.79 µg/mL.

For `C1=CCOCc2cc(ccc2OCCN2CCCCC2)Nc2nccc(n2)-c2cccc(c2)COC1` (mixture of isomers), the pIC50 in [1] was 7.82; in [2] it was 6.12; in data set [4] it was 6.02; at Cytochrome P450 3A4 it was 6.43; in data set [5], 7.08; against Cytochrome P450 2D6, less than 5.00. Besides, the pIC50 in data set [9] is 5.57; in [8] it was 7.59. The half-life at 5 µM was more than 60 min in “in vitro [3]” and 11 min in “in vitro [7]”. Moreover, the Papp at 5 h, 1 µM in the data set “in vitro [10]” was 3.93 ×10⁻⁶ cm/s. Moreover, the GI50 in data set [6] was 160 nM.
